Published values from different studies.
Each line is one published result; the experiments were not run side by side.
Target: Mitogen-activated protein kinase kinase kinase 1 (MAP3K1, Homo sapiens, UniProt Q13233)

COc1ncc2cc3ccccc3nc2c1C#N
remaining binding (cell-free assay; competition with immobilised ligand; 5 µM): 99%

F[C@@H]1CCN(c2nccc(-c3cnn4ncccc34)n2)C1
remaining binding (binding; 1 µM): 100%

C[C@H](NC(=O)c1cnc2n1[C@](C)(Cc1ccc(C#N)cc1)C(=O)N2c1cc(Cl)c(F)c(Cl)c1)C(=O)NC1(c2ccccn2)CC1
remaining binding (cell-free assay; competition with immobilised ligand; 1 µM): 100%

CCN1CCN(Cc2ccc(C(=O)Nc3ccc(C)c(Oc4ccc5c(c4)CC(=O)N5)c3)cc2C(F)(F)F)CC1
remaining binding (binding; competition with immobilised ligand; 1 µM): 100%

Nc1ncc2c(n1)-c1c([nH]c3ccc(C#CC4CC4)cc13)CCCC2
remaining binding (binding; competition with immobilised ligand; 1 µM): 97%

CNC(=O)c1ccc(Nc2ncc(C(F)(F)F)c(NCc3nccnc3N(C)S(C)(=O)=O)n2)cc1
remaining binding (cell-free assay; competition with immobilised ligand; 0.1 µM): 100%

Cc1cnc(Nc2ccc(C(=O)N3CCC(N4CCCC4)CC3)cc2)nc1-c1cc2ccccc2s1
remaining binding (binding; competition with immobilised ligand; 1 µM): 70%

N[C@@H]1CCN(c2nccc(-c3cnn4ncccc34)n2)C1
remaining binding (binding; 1 µM): 97%

O=C(c1ccc(Nc2nccc(-c3cc4ccccc4s3)n2)cc1)N1CCC(N2CCCC2)CC1
remaining binding (binding; competition with immobilised ligand; 1 µM): 98%

Cc1cc(NC(=O)c2cccc(S(F)(F)(F)(F)F)c2)cc(-n2ccn3nc(-c4cccnc4)cc23)c1
remaining binding (cell-free assay; competition with immobilised ligand; 1 µM): 90%

C[C@@H]1CCN(c2nccc(-c3cnn4ncccc34)n2)C1
remaining binding (binding; 1 µM): 85%

O=C(c1ccc(Nc2ncc(Cl)c(-c3ccc(Cl)s3)n2)cc1)N1CCC(N2CCCC2)CC1
remaining binding (binding; competition with immobilised ligand; 1 µM): 90%

Cc1cc(-n2nc(Cc3cc(F)cc(C(F)(F)F)c3)nc2C)ccc1C(N)=O
remaining binding (cell-free assay; competition with immobilised ligand; 1 µM): 100%

CN(C)c1ncc(F)c(-c2cnn3ncccc23)n1
remaining binding (binding; 1 µM): 80%

O=C(Nc1c[nH]nc1C(=O)NC1CCNCC1)c1cc(F)cc(F)c1
remaining binding (binding; competition with immobilised ligand; 1 µM): 84%

CO[C@@H](C)c1c(Nc2ccc([C@H](N(C)C(=O)C3CCS(=O)(=O)CC3)C(F)(F)F)cc2)cnc2cc(Cl)nn12
remaining binding (cell-free assay; competition with immobilised ligand; 1 µM): 100%

CN(c1nccc(-c2cnn3ncccc23)n1)C1CC1
remaining binding (binding; 1 µM): 81%

CS(=O)(=O)N1CCCC(NC(=O)[C@H](CCC2CCCCC2)NC(=O)c2ccc(CNc3ncnc4c3nnn4-c3ccccc3)cc2)C1 (stereo partly shown)
remaining binding (cell-free assay; competition with immobilised ligand; 0.1 µM): 81%

Cc1cnn2ncc(-c3ccnc(N(C)C)n3)c2c1
remaining binding (binding; 1 µM): 91%

CSc1cccnc1N1CCN(Cc2nc3ccccc3[nH]2)CC1
remaining binding (cell-free assay; competition with immobilised ligand; 1 µM): 70%

c1cnn2ncc(-c3ccnc(N4CCC45COC5)n3)c2c1
remaining binding (binding; 1 µM): 76%

COc1cnc(Nc2cccc(S(N)(=O)=O)c2)nc1N1CCN(c2ccccc2)CC1
remaining binding (binding; competition with immobilised ligand; 1 µM): 100%
